Experimental data published in ChEMBL document CHEMBL1138470, “Discovery and characterization of the N-phenyl-N'-naphthylurea class of p38 kinase inhibitors” (Bioorg Med Chem Lett, 2009).
The source made the active and inactive calls. No cut-off for these calls is given here.

What was measured:
[1] = target: T1, Mitogen-activated protein kinase 14 (Homo sapiens, UniProt Q16539)
THP-1 = experiment: Inhibition of LPS-induced TNFalpha production in human THP1 cells; format: functional, cell-based
How it was run: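 LPS-stimulated TNFα release from THP-1 cells; IC50 values are means of 2–4 experiments, SD for n > 2 typically ±50% of the value.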

Blood = experiment: Inhibition of LPS-induced TNFalpha production in human whole blood; format: functional, tissue-based
How it was run: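 LPS-stimulated TNFα production in whole blood from human donors; IC50 reported as geometric mean of 4–12 donor experiments, SD typically ±50% of the value.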

[2] = target: T1, Mitogen-activated protein kinase 14; experiment: Binding affinity to p38alpha assessed as inhibition of ATF2 phosphorylation preincubated for 4 hrs
[3] = target: T1, Mitogen-activated protein kinase 14; experiment: Binding affinity to p38alpha by exchange curve binding kinetic analysis
[4] = Aqueous solubility at pH 7.4; format: physicochemical
Mus musculus = experiment: Inhibition of LPS-induced endotoxemia in mouse assessed as inhibition of TNFalpha production at 3 mg/kg, po; format: functional
How it was run: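 Mouse LPS-induced endotoxemia model; compound given orally at 3 mg/kg, and TNFα production is measured and expressed as percent inhibition.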
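Throughout, for Tm: thermal denaturation measurement of the p38alpha–inhibitor complex, reporting its melting point as a readout of binding.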

T1 sequence (Q16539 whole entry): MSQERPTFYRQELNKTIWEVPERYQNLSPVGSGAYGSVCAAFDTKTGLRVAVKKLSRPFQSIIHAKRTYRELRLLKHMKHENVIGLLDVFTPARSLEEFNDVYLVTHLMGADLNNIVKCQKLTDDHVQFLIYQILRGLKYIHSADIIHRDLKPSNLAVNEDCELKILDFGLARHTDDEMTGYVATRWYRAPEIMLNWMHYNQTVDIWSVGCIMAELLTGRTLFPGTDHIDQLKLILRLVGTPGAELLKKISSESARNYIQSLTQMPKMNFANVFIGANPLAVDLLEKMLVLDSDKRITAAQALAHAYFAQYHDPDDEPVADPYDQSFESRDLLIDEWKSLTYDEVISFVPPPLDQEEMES

| Structure (SMILES) | Tm [1] [°C] | IC50 (THP-1) [nM] | IC50 (Blood) [nM] | IC50 [2] [µM] | Kd [3] [nM] | solubility [4] [µg/mL] | Activity (Mus musculus) |
| --- | --- | --- | --- | --- | --- | --- | --- |
| COc1c(NC(=O)Nc2ccc(-c3ccc(CN4CCOCC4)nc3)c3ccccc23)cc(C(C)(C)C)cc1C(N)=O | 65.5 | 9.4 | 74 |  |  |  |  |
| Cc1ccc(C(C)(C)C)cc1NC(=O)Nc1ccc(OCCN2CCOCC2)c2ccccc12 | 52.7 | 380 | > 10000 |  |  |  |  |
| COc1ccc(C(C)(C)C)cc1NC(=O)c1cc2ccccc2s1 | 46.9 |  |  | > 10 |  |  |  |
| COc1ccc(C(C)(C)C)cc1NC(=O)Nc1ccc(-c2ccc(CN3CCOCC3)nc2)c2ccccc12 | 57.9 | 5.5 | 140 |  | 1.8 | < 0.5 |  |
| COC(=O)Nc1cc(C(C)(C)C)cc(NC(=O)Nc2ccc(-c3ccc(CN4CCOCC4)nc3)c3ccccc23)c1OC | 58.1 | 8.5 | 110 |  |  |  |  |
| Cc1ccc(-n2nc(C(C)(C)C)cc2NC(=O)Nc2ccc(-c3ccc(CN4CCOCC4)nc3)c3ccccc23)cc1 | 63.6 | 8 | 220 |  |  |  |  |
| Cc1ccc(C(C)(C)C)cc1NC(=O)Nc1ccc(-c2ccc(CN3CCOCC3)nc2)c2ccccc12 | 54.6 | 9.4 | 180 |  |  |  |  |
| COc1c(N)cc(C(C)(C)C)cc1NC(=O)Nc1ccc(-c2ccc(CN3CCOCC3)nc2)c2ccccc12 | 61.5 | 5 | 22 |  |  |  |  |
| COc1c(NC(C)=O)cc(C(C)(C)C)cc1NC(=O)Nc1ccc(-c2ccc(CN3CCOCC3)nc2)c2ccccc12 | 63.6 | 9 | 35 |  |  |  |  |
| CCC(=O)Nc1cc(C(C)(C)C)cc(NC(=O)Nc2ccc(-c3ccc(CN4CCOCC4)nc3)c3ccccc23)c1OC | 58.7 | 5.1 | 71 |  |  |  |  |
| CCc1ccc(C(C)(C)C)cc1NC(=O)Nc1ccc(-c2ccc(CN3CCOCC3)nc2)c2ccccc12 | 53.9 | 8.8 | 700 |  |  |  |  |
| COc1c(NC(=O)c2cc3ccccc3o2)cc(C(C)(C)C)cc1NS(C)(=O)=O | 48.8 |  |  | 4.1 |  |  |  |
| Cc1ccc(-n2nc(C(C)(C)C)cc2NC(=O)Nc2ccc(OCCN3CCOCC3)c3ccccc23)cc1 [DORAMAPIMOD] |  | 18 | 780 |  |  |  | inactive |
